From ChEMBL document CHEMBL1154385, “(4-Piperidinyl)-piperazine: a new platform for acetyl-CoA carboxylase inhibitors” (Bioorg Med Chem Lett, 2009)

Key:
[1] = biological target: Acetyl-CoA carboxylase (Homo sapiens, UniProt Q13085+O00763); experiment: Inhibition of partially purified human liver ACC1/2
[2] = system: HepG2; experiment: Induction of fatty acid oxidation in human HepG2 cells after 48 hrs; assay type: functional, cell-based
Outline: (§1)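 HepG2 cells. Fatty acid synthesis read as decreased [¹⁴C] acetate incorporation into cellular lipids, reported as IC₅₀. Fatty acid oxidation read as T₂O generated in the culture medium, reported as EC₅₀.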

[3] = system: HepG2; experiment: Inhibition of fatty acid synthesis in human HepG2 cells after 48 hrs; assay type: functional, cell-based; conditions: for IC50: Homo sapiens, HepG2, 48 h
Outline: as §1

[4] = AUC in Sprague-Dawley rat at 10 mg/kg, po; assay type: ADME, organism-based; set-up: dose 10 mg/kg, route oral; conditions: plasma
Outline: (§2)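 Male Sprague-Dawley rats given a single oral dose of 10 mg/kg; plasma exposure parameters taken from the plasma profile.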

[5] = biological target: Acetyl-CoA carboxylase 1 (Homo sapiens, UniProt Q13085); experiment: Inhibition of human recombinant ACC1
Outline: (§3)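 Recombinant human ACC1 and ACC2 enzymes; activity read as inhibition of malonyl-CoA synthesis.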

[6] = Metabolic stability in rat liver microsome assessed as drug remaining at 5 uM after 15 mins; assay type: ADME; conditions: liver microsomes, read-out: Activity
Outline: (§4)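 Compound at 5 µM incubated at 37 °C for 15 min with 1 mg/mL human or rat liver microsomes. Cofactors: 1.5 mM glucose-6-phosphate, 0.16 mM NADP, 1 U/mL glucose-6-phosphate dehydrogenase. Medium: 250 mM phosphate buffer, 2.4 mM MgCl₂, 69 mM KCl. Compound measured by LC–MS/MS at 0 and 15 min; % remaining reported.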

[7] = Tmax in Sprague-Dawley rat at 10 mg/kg, po; assay type: ADME, organism-based; set-up: dose 10 mg/kg, route oral; conditions: in vivo
Outline: as §2

[8] = Metabolic stability in human liver microsome assessed as drug remaining at 5 uM after 15 mins; assay type: ADME; conditions: liver microsomes, read-out: Activity
Outline: as §4

[9] = biological target: Acetyl-CoA carboxylase 2 (Homo sapiens, UniProt O00763); experiment: Inhibition of human recombinant ACC2
Sequence of Acetyl-CoA carboxylase 2 (O00763 whole entry): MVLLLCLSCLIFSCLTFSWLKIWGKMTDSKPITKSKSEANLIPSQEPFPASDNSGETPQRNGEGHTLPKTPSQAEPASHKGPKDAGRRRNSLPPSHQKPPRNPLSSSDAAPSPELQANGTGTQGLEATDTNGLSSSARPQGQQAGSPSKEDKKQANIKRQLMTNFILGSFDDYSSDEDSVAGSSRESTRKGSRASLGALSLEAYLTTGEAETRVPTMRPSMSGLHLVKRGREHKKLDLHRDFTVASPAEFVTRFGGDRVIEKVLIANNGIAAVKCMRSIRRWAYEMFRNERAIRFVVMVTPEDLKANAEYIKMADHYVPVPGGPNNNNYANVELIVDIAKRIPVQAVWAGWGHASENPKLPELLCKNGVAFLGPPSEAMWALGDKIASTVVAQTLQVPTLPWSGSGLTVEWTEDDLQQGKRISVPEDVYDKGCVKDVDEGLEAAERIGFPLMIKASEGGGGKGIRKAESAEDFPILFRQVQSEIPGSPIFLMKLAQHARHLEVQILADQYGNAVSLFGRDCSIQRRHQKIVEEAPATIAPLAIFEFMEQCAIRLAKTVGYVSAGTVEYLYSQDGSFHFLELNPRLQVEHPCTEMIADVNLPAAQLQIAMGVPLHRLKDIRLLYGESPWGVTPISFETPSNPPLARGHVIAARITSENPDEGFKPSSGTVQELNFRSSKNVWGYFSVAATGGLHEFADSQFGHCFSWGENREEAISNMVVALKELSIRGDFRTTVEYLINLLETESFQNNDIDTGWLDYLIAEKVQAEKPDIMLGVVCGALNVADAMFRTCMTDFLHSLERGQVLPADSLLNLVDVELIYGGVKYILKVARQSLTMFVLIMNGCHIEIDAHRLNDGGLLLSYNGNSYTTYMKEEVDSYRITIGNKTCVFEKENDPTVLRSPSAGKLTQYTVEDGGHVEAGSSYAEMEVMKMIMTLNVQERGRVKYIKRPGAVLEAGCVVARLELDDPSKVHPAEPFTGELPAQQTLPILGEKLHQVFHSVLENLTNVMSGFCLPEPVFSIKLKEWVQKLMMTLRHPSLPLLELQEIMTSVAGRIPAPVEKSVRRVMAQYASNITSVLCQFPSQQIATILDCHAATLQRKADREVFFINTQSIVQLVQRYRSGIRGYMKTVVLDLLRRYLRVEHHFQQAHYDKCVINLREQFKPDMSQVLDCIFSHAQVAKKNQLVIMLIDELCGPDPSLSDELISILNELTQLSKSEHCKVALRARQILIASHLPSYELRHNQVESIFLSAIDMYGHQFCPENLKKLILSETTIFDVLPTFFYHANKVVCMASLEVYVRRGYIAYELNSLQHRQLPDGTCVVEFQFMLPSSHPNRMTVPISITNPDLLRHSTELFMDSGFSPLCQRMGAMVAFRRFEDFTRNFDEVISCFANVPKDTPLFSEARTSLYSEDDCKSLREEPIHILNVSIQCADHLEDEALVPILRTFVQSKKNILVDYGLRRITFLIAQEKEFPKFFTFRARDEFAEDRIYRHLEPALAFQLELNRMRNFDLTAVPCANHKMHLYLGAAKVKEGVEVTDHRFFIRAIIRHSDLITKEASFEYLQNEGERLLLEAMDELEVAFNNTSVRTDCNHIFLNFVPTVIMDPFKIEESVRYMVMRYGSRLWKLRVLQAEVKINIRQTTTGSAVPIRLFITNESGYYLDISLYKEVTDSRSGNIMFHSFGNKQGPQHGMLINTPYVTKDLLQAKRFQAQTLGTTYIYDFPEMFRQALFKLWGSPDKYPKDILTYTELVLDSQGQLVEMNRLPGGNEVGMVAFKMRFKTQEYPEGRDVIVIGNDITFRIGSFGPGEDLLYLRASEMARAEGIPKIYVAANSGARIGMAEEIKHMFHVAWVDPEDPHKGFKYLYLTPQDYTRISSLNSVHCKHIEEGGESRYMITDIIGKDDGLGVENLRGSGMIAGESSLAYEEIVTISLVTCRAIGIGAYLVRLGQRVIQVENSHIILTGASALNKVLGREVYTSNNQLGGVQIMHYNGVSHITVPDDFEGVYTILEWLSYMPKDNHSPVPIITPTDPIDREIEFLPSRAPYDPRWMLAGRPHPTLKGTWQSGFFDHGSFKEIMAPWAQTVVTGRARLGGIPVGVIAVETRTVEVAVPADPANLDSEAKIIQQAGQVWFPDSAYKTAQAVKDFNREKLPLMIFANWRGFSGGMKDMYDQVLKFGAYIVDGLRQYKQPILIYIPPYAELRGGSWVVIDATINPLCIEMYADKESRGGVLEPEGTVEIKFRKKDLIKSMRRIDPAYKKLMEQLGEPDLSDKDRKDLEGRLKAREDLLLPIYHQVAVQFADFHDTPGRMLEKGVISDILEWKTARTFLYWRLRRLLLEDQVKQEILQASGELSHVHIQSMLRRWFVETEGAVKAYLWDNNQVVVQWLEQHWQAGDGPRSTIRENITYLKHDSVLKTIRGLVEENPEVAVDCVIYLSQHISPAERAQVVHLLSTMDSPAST
Outline: as §3

[10] = Cmax in Sprague-Dawley rat at 10 mg/kg, po; assay type: ADME, organism-based; set-up: dose 10 mg/kg, route oral; conditions: in vivo
Outline: as §2

Row | SMILES | IC50 [1] [nM] | also measured
1 | COC(=O)N1CCC(C(=O)N2CCC(N3CCN(C(=O)c4cc(-c5ccccc5)nc(-c5ccccc5)c4)CC3)CC2)CC1 | 102 | –
2 | Cc1cc(C(=O)N2CCC(N3CCN(C(=O)c4cc(-c5ccccc5)nc(-c5ccccc5)c4)CC3)CC2)c(C)o1 | 157 | –
3 | CC(=O)N1CCC(C(=O)N2CCC(N3CCN(C(=O)c4cc(-c5ccccc5)nc(-c5ccccc5)c4)CC3)CC2)CC1 | 126 | Activity [2]: 148%; inhibition (INH) [3]: 72%
4 | CO[C@H]1CC[C@H](C(=O)N2CCC(N3CCN(C(=O)c4cc(-c5ccccc5)nc(-c5ccccc5)c4)CC3)CC2)CC1 | 155 | –
5 | CCC(=O)N1CCC(C(=O)N2CCC(N3CCN(C(=O)c4cc(-c5ccccc5)nc(-c5ccccc5)c4)CC3)CC2)CC1 | 115 | –
6 | O=C(c1ccccc1)N1CCC(C(=O)N2CCC(N3CCN(C(=O)c4cc(-c5ccccc5)nc(-c5ccccc5)c4)CC3)CC2)CC1 | 290 | –
7 | COCC(=O)N1CCC(C(=O)N2CCC(N3CCN(C(=O)c4cc(-c5ccccc5)nc(-c5ccccc5)c4)CC3)CC2)CC1 | 169 | –
8 | O=C(CO)N1CCC(C(=O)N2CCC(N3CCN(C(=O)c4cc(-c5ccccc5)nc(-c5ccccc5)c4)CC3)CC2)CC1 | 102 | –
9 | CC(C)OC(=O)N1CCC(C(=O)N2CCC(N3CCN(C(=O)c4cc(-c5ccccc5)nc(-c5ccccc5)c4)CC3)CC2)CC1 | 411 | –
10 | NC(=O)N1CCC(C(=O)N2CCC(N3CCN(C(=O)c4cc(-c5ccccc5)nc(-c5ccccc5)c4)CC3)CC2)CC1 | 151 | –
11 | CC(=O)N1CCC(C(=O)N2CCC(N3CCN(C(=O)c4cc(-c5ccccc5)nc(-c5ccc(F)cc5)c4)CC3)CC2)CC1 | 184 | –
12 | CC(=O)N1CCC(C(=O)N2CCC(N3CCN(C(=O)c4cc(-c5ccc(C)cc5)nc(-c5ccc(C)cc5)c4)CC3)CC2)CC1 | 76 | AUC [4]: 1000 ng·h/mL; Activity [2]: 176%; EC50 ([2]; Homo sapiens, HepG2, 48 h): 580 nM; IC50 [5]: 101 nM; remaining at 0.25 h, 5 µM [6]: 96%; Tmax [7]: 4 h; inhibition (INH) [3]: 77%; IC50 [3]: 340 nM; remaining at 0.25 h, 5 µM [8]: 87%; IC50 [9]: 23 nM; Cmax [10]: 107 ng/mL
13 | COc1ccc(-c2cc(C(=O)N3CCN(C4CCN(C(=O)C5CCN(C(C)=O)CC5)CC4)CC3)cc(-c3ccc(OC)cc3)n2)cc1 | 68 | Activity [2]: 167%; inhibition (INH) [3]: 77%
14 | CC(=O)N1CCC(C(=O)N2CCC(N3CCN(C(=O)c4cc(-c5ccc(O)cc5)nc(-c5ccc(O)cc5)c4)CC3)CC2)CC1 | 52 | Activity [2]: 123%; inhibition (INH) [3]: 29%
15 | CC(=O)N1CCC(C(=O)N2CCC(N3CCN(C(=O)c4cc(-c5ccc(CO)cc5)nc(-c5ccc(CO)cc5)c4)CC3)CC2)CC1 | 32 | Activity [2]: 120%
16 | CC(=O)N1CCC(C(=O)N2CCC(N3CCN(C(=O)c4cc(-c5cccc(C(N)=O)c5)nc(-c5cccc(C(N)=O)c5)c4)CC3)CC2)CC1 | 73 | Activity [2]: 94%
17 | CC(=O)N1CCC(C(=O)N2CCC(N3CCN(C(=O)c4cc(-c5ccc(C(N)=O)cc5)nc(-c5ccc(C(N)=O)cc5)c4)CC3)CC2)CC1 | 67 | Activity [2]: 135%

Row | SMILES | IC50 [1] [nM] | also measured
18 | CNC(=O)N1CCC(C(=O)N2CCC(N3CCN(C(=O)c4cc(-c5ccccc5)nc(-c5ccccc5)c4)CC3)CC2)CC1 | 95 | –
19 | CN(C)C(=O)N1CCC(C(=O)N2CCC(N3CCN(C(=O)c4cc(-c5ccccc5)nc(-c5ccccc5)c4)CC3)CC2)CC1 | 169 | –
20 | CS(=O)(=O)N1CCC(C(=O)N2CCC(N3CCN(C(=O)c4cc(-c5ccccc5)nc(-c5ccccc5)c4)CC3)CC2)CC1 | 248 | –
21 | CC(=O)N1CCC(C(=O)N2CCC(N3CCN(C(=O)c4cc(-c5cccc(F)c5)nc(-c5cccc(F)c5)c4)CC3)CC2)CC1 | 131 | –
22 | O=C(c1cc(-c2ccccc2)nc(-c2ccccc2)c1)N1CCN(C2CCN(C(=O)N3CCOCC3)CC2)CC1 | 869 | –
23 | O=C(c1ccccc1)N1CCC(N2CCN(C(=O)c3cc(-c4ccccc4)nc(-c4ccccc4)c3)CC2)CC1 | 693 | –
24 | O=C(c1cc(-c2ccccc2)nc(-c2ccccc2)c1)N1CCN(C2CCN(C(=O)C3CCCCC3)CC2)CC1 | 244 | –
25 | O=C(c1cc(-c2ccccc2)nc(-c2ccccc2)c1)N1CCN(C2CCN(C(=O)N3CCCCC3)CC2)CC1 | 434 | –
26 | O=C(c1c2ccccc2cc2ccccc12)N1CCN(C2CCN(C(=O)C3CCCC3)CC2)CC1 | 95 | –
27 | O=C(c1ccco1)N1CCC(N2CCN(C(=O)c3c4ccccc4cc4ccccc34)CC2)CC1 | 161 | –
28 | Cc1cc(C(=O)N2CCC(N3CCN(C(=O)c4c5ccccc5cc5ccccc45)CC3)CC2)c(C)o1 | 60 | –
29 | O=C(c1c2ccccc2cc2ccccc12)N1CCN(C2CCN(C(=O)C3CCCCC3)CC2)CC1 | 91 | –
30 | O=C(Cc1ccccc1)N1CCC(N2CCN(C(=O)c3c4ccccc4cc4ccccc34)CC2)CC1 | 2112 | –
31 | O=C(c1c2ccccc2cc2ccccc12)N1CCN(C2CCN(C(=O)N3CCOCC3)CC2)CC1 | 239 | –
32 | O=C(c1c2ccccc2cc2ccccc12)N1CCN(C2CCN(C(=O)N3CCCCC3)CC2)CC1 | 121 | –
33 | O=C(c1ccccc1)N1CCC(N2CCN(C(=O)c3c4ccccc4cc4ccccc34)CC2)CC1 | 66 | –
34 | O=C(c1c2ccccc2cc2ccccc12)N1CCC(N2CCC[C@@H](C(=O)N3CCOCC3)C2)CC1 | 116 | IC50 [5]: 456 nM; IC50 [3]: 840 nM; remaining at 0.25 h, 5 µM [8]: 52%; IC50 [9]: 194 nM
